Data from publication PMC6243397 (ACS Chemical Biology, 2018).
Read-outs that look alike come from different tables or passages of the source.

Columns and labels:
[1] = Mouse liver microsome stability assay; assay type: in vitro ADME; settings: percentage remaining relative to t0
[2] = Stability control without microsomes; assay type: physicochemical; settings: microsomes replaced with PBS, percentage remaining relative to t0
[3] = Hydrolytic stability in PBS; assay type: physicochemical; settings: pH 7.4, t1/2 in PBS, PBS pH 7.4, 37 °C
human GBM cell lines = experiment: Panel of human GBM cell lines, viability; assay type: cell-based
[4] = Assessment of hematological toxicity; assay type: in vivo, mouse; settings: single IV dose 125 mg/kg, 7 days post-treatment
How it was run: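 Mice received a single IV dose of 125 mg/kg test compound. Whole blood was collected 7 days post-dose and a complete blood count run per mouse (total WBC, lymphocytes, neutrophils). Four mice per cohort; error is SEM. Groups were compared with control by two-tailed two-sample Student's t test assuming equal variance.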

U87 cells = experiment: O6-methyldeoxyguanosine quantitation; assay type: cell-based, human; settings: 100 or 1000 μM, 8 h
How it was run: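 U87 cells were treated with 100 or 1000 μM test compound for 8 h. Genomic DNA was isolated, quantified and hydrolysed to deoxyribonucleosides. O6-methyldeoxyguanosine was quantitated by LC-MS/MS and expressed per 10 μg DNA.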

[5] = in vivo blood-brain barrier permeability; settings: CD-1 IGS, mouse, brain and serum, iv, 25 mg/kg
[6] = cited from earlier work

| SMILES | stability (2 h, microsomes) [1] [%] | stability (2 h, no microsomes) [2] [%] | also measured |
| --- | --- | --- | --- |
| CCN(CC)C(=O)c1ncn2c(=O)n(C)nnc12 [Compound 6] | 81 ± 1 | 95 ± 2 | – |
| CCCCN(CCCC)C(=O)c1ncn2c(=O)n(C)nnc12 [Compound 7] | 1 ± 1 | 98 ± 3 | – |
| Cc1ncn2c(=O)n(C)nnc12 [Compound 14] | – | – | half-life [3]: 2400 min |
| Cn1nnc2c(Cl)ncn2c1=O [Compound 19] | 91 ± 3 | 91 ± 1 | – |
| Cn1nnc2c(-c3ccccc3)ncn2c1=O [Compound 23] | 44 ± 2 | 103 ± 5 | – |
| Cn1nnc2c(C(N)=O)ncn2c1=O [TMZ, temozolomide] | 87 ± 6 | 86 ± 4 | IC50 (human GBM cell lines; read-out: IC50 in cell lines with negligible MGMT expression): ≤ 50 µM; IC50 (human GBM cell lines; read-out: IC50 in cell lines with significant MGMT expression): > 300 µM; myelosuppression / white blood cell count [4]: white blood cell (WBC) depletion relative to control mice; concentration of O6-methylated deoxyguanosine (U87 cells): Dose dependent increases; Kp at 5 min [5]: 0.23 ± 0.03; half-life in humans ([6]; humans): ~2 h; half-life in vivo and in aqueous solutions in vitro ([6]; in vivo and in aqueous solutions in vitro): ~2 h |
